# The list is not random: actives were taken first. Their share in the collection is about 4.6%.
# OX1R antag-1 – OX1R (HCRTR1) antagonists, primary screen, fluorescence, CHO/OX1R cells, Fluo-8 calcium, orexin A; Orexin/Hypocretin receptor type 1 (Homo sapiens), O43613; Fluo-8 calcium fluorescence; inhibition, % at 5 µM; actives 0.43% (n = 330,000);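 active means inhibition above its plate's threshold, mean inhibition of all tested compounds on the plate plus 3 SD, cut at about 37% in these data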;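 further: 0% = orexin A challenge wells and 100% = SB-334867-A antagonist wells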
# GPR7 antag – GPR7 receptor antagonists, primary screen, cell-based, fluorescence, single concentration | Neuropeptides B/W receptor type 1 (Homo sapiens), P48145 | GPR7-expressing cells, fluorescence antagonist assay | inhibition, % at 4.4 µM | actives 1.1% (n = 290,000) | AID 1861, 2009; in the data active means inhibition above about 16%, passing the limit was not always enough;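 further: cells stimulated with the agonist NPW; 0% = agonist with vehicle and 100% = vehicle without agonist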
# OX1R antag-2 – antagonists of human orexin 1 receptor (OX1R) | Orexin/Hypocretin receptor type 1 (Homo sapiens), O43613 | OX1R-expressing cells, FRET antagonist read-out | inhibition, % at 6.6 µM | actives 1.8% (n = 330,000); in the data active means inhibition mostly above about 38%, no sharp cut-off; inactive means mostly below about 40%;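 further: 0% = agonist challenge alone and 100% = reference antagonist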
# TAAR1 agonist – human TAAR1 agonists, primary screen, Fluo-8 calcium fluorescence, CHO RD-HGA16 cells; Trace amine-associated receptor 1 (Homo sapiens), Q96RJ0; vehicle wells 0%, saturating PEA agonist 100%; activation, % at 3 µM; actives 0.99% (n = 360,000); AID 624467, 2012;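 active means activation above the mean activation of all test compounds in the run plus 3 SD, cut at about 38% in these data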
# Target sequence (Q96RJ0 whole entry, looked up): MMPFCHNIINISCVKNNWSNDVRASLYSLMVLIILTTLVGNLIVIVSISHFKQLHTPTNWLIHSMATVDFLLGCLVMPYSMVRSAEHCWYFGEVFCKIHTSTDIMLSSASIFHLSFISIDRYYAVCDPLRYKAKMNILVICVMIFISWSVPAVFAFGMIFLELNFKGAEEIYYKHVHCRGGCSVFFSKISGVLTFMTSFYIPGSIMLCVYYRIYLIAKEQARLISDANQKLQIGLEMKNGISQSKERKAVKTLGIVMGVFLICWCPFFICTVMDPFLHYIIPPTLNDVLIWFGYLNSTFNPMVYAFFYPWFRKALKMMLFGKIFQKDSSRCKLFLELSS
#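 Test system: RD-HGA16 (CHO) cells co-expressing Gα16 and hTAAR1; dosing: one-point dosing at 3 µM (nominal); timing: 17-24 h seeding, 75 min 37 °C dye, 30 min RT; signal: kinetic Fluo-8 calcium fluorescence; read-out basis: % activation relative to PEA EC100 response; controls: DMSO and PEA EC100; replicates: n 1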
# TAAR1 antag – human TAAR1 antagonists, primary screen, Fluo-8 calcium fluorescence, CHO RD-HGA16 cells | actives 1.5% (n = 360,000) | Trace amine-associated receptor 1 (Homo sapiens), Q96RJ0 | antagonist | inhibition, % at 3 µM;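 active means inhibition above a per-plate cutoff, the mean inhibition of test compounds on that plate plus 3 SD, cut at about 49% in these data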;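 further: 0% = DMSO plus EC80 beta-PEA response and 100% = DMSO alone without agonist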
#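 Material: RD-HGA16 CHO cells with stable hTAAR1 and Gα16; Dosing: single nominal final test compound concentration of 3 µM; Schedule: seeding 17-24 h prior, 75-min 37 °C, 30-min RT dye loading; Detection: kinetic Fluo-8 calcium fluorescence measurement; Measure: % inhibition from peak post-agonist over basal fluorescence ratio; Benchmarks: vehicle and agonist controls.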
# CHO parental Ca – ATP-evoked calcium signal inhibitors, parental CHO, primary screen, counter-screen for OX1R antagonist project, cell-based, fluorescence, Fluo-8 calcium dye | inhibition, % at 5.6 µM | actives 0.63% (n = 330,000) | AID 463079, 2010 | parental CHO-K1, ATP-induced calcium, Fluo-8 fluorescence;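 active means inhibition above that plate's mean sample inhibition plus 3 SD, cut at about 26% in these data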;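 further: 0% = ATP-challenged DMSO wells and 100% = DMSO wells without ATP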
#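 Assay system: parental CHO cells; Read-out basis: percent inhibition of ATP-evoked calcium rise, normalized to controls; Benchmarks: ATP and no-ATP DMSO wells; Compound dosing: single nominal dose of 5.6 µM per compound; Signal: Fluo-8 calcium dye fluorescence; Also added: ATP as calcium-mobilizing challenge; Repeats: singlicate.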
# TAAR1 nonsel count – nonselective antagonists in TAAR1 counter-screen cells, counter-screen for hTAAR1 antagonist project, cell-based, fluorescence, calcium | counterscreen cell line, antagonist mode | shares compounds with TAAR1 antag | actives 77% (n = 2,400) | inhibition, % at 3 µM; in the data active means inhibition above about 22%;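 further: CHO-Ga16 host cells stimulated with ATP at an EC80 level; 0% = agonist EC80 plus vehicle and 100% = vehicle without agonist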
# TAAR1 antag conf – human TAAR1 antagonists, retest of hits, confirmation, cell-based, fluorescence | shares compounds with TAAR1 antag | TAAR1-expressing cells, fluorescence antagonist read-out | inhibition, % at 3 µM | actives 40% (n = 2,400); in the data active means inhibition above about 49%;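 further: CHO-Ga16 host cells challenged with agonist PEA near its EC80; 0% = agonist at EC80 plus vehicle and 100% = vehicle with no agonist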
# Ga16 nonsel ag – calcium activation in Ga16-expressing cells, counter-screen for TAAR1 antagonist project, cell-based, fluorescence | shares compounds with TAAR1 antag | agonist counterscreen | activation, % at 3 µM | actives 18% (n = 2,400) | AID 651953, 2012; in the data active means activation above about 12%;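 further: 0% = vehicle wells and 100% = saturating stimulus response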
# TAAR1 ag counter – TAAR1 activation by candidate antagonists – cell-based, fluorescence, counter-screen for TAAR1 antagonist project; shares compounds with TAAR1 antag; hTAAR1 cell line, agonist mode; activation, % at 3 µM; actives 2% (n = 2,400); AID 651955, 2012; in the data active means activation above about 37%;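 further: CHO cells stably expressing TAAR1 with calcium dye readout; 0% = DMSO vehicle and 100% = full agonist response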
# Starred values were filed as active, the others as inactive; . = no result given.
SMILES,OX1R antag-1,GPR7 antag,OX1R antag-2,TAAR1 agonist,TAAR1 antag,CHO parental Ca,TAAR1 nonsel count,TAAR1 antag conf,Ga16 nonsel ag,TAAR1 ag counter
O=C(COc1ccc(Cl)cc1)Nc1ccc(N2CCN(C(=O)c3ccco3)CC2)cc1,17.4,0.9,14.7,22.8,79.7*,-1.9,41.9*,45.9,12.1*,27.7
COc1ccc(CN(Cc2ccccn2)C(=O)CN2C(=O)C(C)Oc3ccccc32)cc1 (centres undefined),-13.7,-8.8,28.5,14.9,51.8*,-11.5,28.9*,49.2*,10.7,11.6
COc1ccccc1N(C)S(=O)(=O)c1ccc(C(=O)NCc2ccc3c(c2)OCO3)cc1,-14.7,-5.9,17.1,18.4,66.7*,13.4,31.2*,53.5*,10.8,11.8
CC(C)(C)c1ccc(SC2=C[C@@]3(O)CC[C@@H](O)[C@@](Sc4ccc(C(C)(C)C)cc4)(C2=O)[C@H]3O)cc1,.,.,.,4.2,73.3*,.,33.2*,39.6,1.6,-2.2
Cc1ccc(OCCCCn2cnc3ccccc32)cc1,21.2,-0.8,15.5,4.5,-26.7,3.6,.,.,.,.
C=CCN1C(c2cccc(C(F)(F)F)c2)=CS/C1=C(\C#N)c1nnc(N2CCOCC2)n1-c1ccccc1,.,.,.,5.6,9.3,.,.,.,.,.
O=C(Cc1cccs1)Nc1cc(S(=O)(=O)N2CCCCC2)ccc1Cl,-19.2,.,6.5,9.8,-4.7,-30.7,.,.,.,.
COCCCNC(NC(=O)c1ccc(Br)cc1)C(Cl)(Cl)Cl (centres undefined),-21.9,-8.4,31.8,6.1,1.6,-18.0,.,.,.,.
C#CCOC(=O)Nc1cnccc1C(F)(F)F,-5.9,-17.2,7.1,11.2,-9.6,-9.1,.,.,.,.
COc1ccc(C)cc1-n1nnnc1SCc1nc2ccccc2s1,-17.3,3.3,42.7,15.9,53.8*,-7.5,26.8*,26.8,5.8,2.6
O=C1C(NS(=O)(=O)c2cccs2)=C(N2CCN(Cc3ccccc3)CC2)C(=O)c2ccccc21,-19.8,-15.9,36.8,9.5,70.8*,-22.7,30.0*,48.7*,5.9,4.4
COC(=O)COc1ccc(S(=O)(=O)N2CCc3ccccc3C2)cc1,-21.1,-3.8,4.0,23.5,10.8,-9.9,.,.,.,.
Fc1ccc(C(CCCn2nnc(-c3cccnc3)n2)c2ccc(F)cc2)cc1,47.9*,3.2,41.2,17.3,90.0*,35.4*,39.0*,57.5*,8.7,4.3
Cc1nc(-c2ccc(F)cc2)c(CC(=O)N2CCN(S(=O)(=O)c3cccc(Cl)c3)CC2)s1,-32.1,.,6.5,4.2,51.3*,-29.1,24.8*,35.4,5.3,2.3
CCOC(=O)C1=CCC(c2cccc3ccccc23)N(S(=O)(=O)c2ccc(C)cc2)C1 (centres undefined),.,.,.,0.2,-4.9,.,.,.,.,.
COCC1CN(CCc2ccc(F)cc2)S(=O)(=O)c2c(OCCN3C(=O)[C@@H]4[C@H](C3=O)[C@@H]3C=C[C@H]4C3)cccc2O1 (some centres undefined),.,.,.,17.8,63.0*,.,36.4*,58.2*,9.2,12.1

# From PubChem
